Assay results reported in ChEMBL document CHEMBL1671716, “Antimicrobial susceptibility patterns for recent clinical isolates of anaerobic bacteria in South Korea” (2010).
Converted amounts (≈) assume the structure as drawn.

Columns and labels:
Bifidobacterium sp. [1] = experiment: Antimicrobial activity against Bifidobacterium sp. assessed as percent resistant isolates after 48 hrs by agar dilution method; assay type: functional
Outline: (§1)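 CLSI agar dilution on recent Korean clinical anaerobe isolates. Inoculum 10^5 CFU per spot by replicator. Plates incubated in an anaerobic chamber at 37°C for 48 h. For piperacillin plus tazobactam, tazobactam was held constant at 4 μg/ml. Resistance and susceptibility rates derived from MICs.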

[2] = system: Peptoniphilus asaccharolyticus; experiment: Antimicrobial activity against Peptoniphilus asaccharolyticus assessed as percent resistant isolates after 48 hrs by agar dilution method; assay type: functional; outline: as §1
Parvimonas micra = experiment: Antimicrobial activity against Peptostreptococcus micros assessed as percent susceptible isolates after 48 hrs by agar dilution method; assay type: functional; outline: as §1
Eggerthella lenta [3] = experiment: Antimicrobial activity against Eubacterium lentum assessed as percent susceptible isolates after 48 hrs by agar dilution method; assay type: functional
Outline: (§2)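 CLSI agar dilution (M11-A7); inoculum 10^5 CFU applied by replicator; plates incubated anaerobically 48 h at 37°C. For piperacillin-tazobactam, tazobactam held constant at 4 μg/ml.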

Anaerococcus prevotii [4] = experiment: Antimicrobial activity against Anaerococcus prevotii assessed as percent resistant isolates after 48 hrs by agar dilution method; assay type: functional; outline: as §1
Prevotella buccae = experiment: Antimicrobial activity against Prevotella buccae assessed as percent susceptible isolates after 48 hrs by agar dilution method; assay type: functional, Segatella buccae; outline: as §2
Actinomyces naeslundii = experiment: Antimicrobial activity against Actinomyces naeslundii after 48 hrs by agar dilution method; assay type: functional
Outline: (§3)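 MICs on clinical anaerobe isolates by the CLSI agar dilution method. Inoculum of 10^5 CFU applied with a Steers replicator. Plates incubated 48 h at 37°C in an anaerobic chamber.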

[5] = system: Parabacteroides distasonis; experiment: Antimicrobial activity against Bacteroides distasonis after 48 hrs by agar dilution method; assay type: functional; outline: as §3
Clostridioides difficile [6] = experiment: Antimicrobial activity against Clostridium difficile after 48 hrs by agar dilution method; assay type: functional
[7] = system: Peptoniphilus asaccharolyticus; experiment: Antimicrobial activity against Peptoniphilus asaccharolyticus assessed as percent susceptible isolates after 48 hrs by agar dilution method; assay type: functional; outline: as §2
Actinomyces israelii [8] = experiment: Antimicrobial activity against Actinomyces israelii after 48 hrs by agar dilution method; assay type: functional; outline: as §3
Clostridioides difficile [9] = experiment: Antimicrobial activity against Clostridium difficile assessed as percent resistant isolates after 48 hrs by agar dilution method; assay type: functional
[10] = system: Peptostreptococcus anaerobius; experiment: Antimicrobial activity against Peptostreptococcus anaerobius after 48 hrs by agar dilution method; assay type: functional; outline: as §2
Schaalia odontolytica [11] = experiment: Antimicrobial activity against Actinomyces odontolyticus assessed as percent susceptible isolates after 48 hrs by agar dilution method; assay type: functional
Eubacterium sp. [12] = experiment: Antimicrobial activity against Eubacterium sp. after 48 hrs by agar dilution method; assay type: functional; outline: as §2
Bacteroides fragilis [13] = experiment: Antimicrobial activity against Bacteroides fragilis assessed as percent resistant isolates after 48 hrs by agar dilution method; assay type: functional; outline: as §1
Finegoldia magna [14] = experiment: Antimicrobial activity against Finegoldia magna after 48 hrs by agar dilution method; assay type: functional; outline: as §2
Eggerthella lenta [15] = experiment: Antimicrobial activity against Eubacterium lentum assessed as percent resistant isolates after 48 hrs by agar dilution method; assay type: functional; outline: as §1
Actinomyces israelii [16] = experiment: Antimicrobial activity against Actinomyces israelii assessed as percent susceptible isolates after 48 hrs by agar dilution method; assay type: functional
Fusobacterium nucleatum = experiment: Antimicrobial activity against Fusobacterium nucleatum after 48 hrs by agar dilution method; assay type: functional; outline: as §2
[17] = system: Bifidobacterium adolescentis; experiment: Antimicrobial activity against Bifidobacterium adolescentis assessed as percent resistant isolates after 48 hrs by agar dilution method; assay type: functional; outline: as §1
Prevotella bivia = experiment: Antimicrobial activity against Prevotella bivia assessed as percent resistant isolates after 48 hrs by agar dilution method; assay type: functional; outline: as §1
Bacteroides fragilis [18] = experiment: Antimicrobial activity against Bacteroides fragilis after 48 hrs by agar dilution method; assay type: functional; outline: as §3
Schaalia meyeri = experiment: Antimicrobial activity against Actinomyces meyeri after 48 hrs by agar dilution method; assay type: functional; outline: as §3
Anaerococcus prevotii [19] = experiment: Antimicrobial activity against Anaerococcus prevotii assessed as percent susceptible isolates after 48 hrs by agar dilution method; assay type: functional
[20] = system: Porphyromonas asaccharolytica; experiment: Antimicrobial activity against Porphyromonas asaccharolytica after 48 hrs by agar dilution method; assay type: functional; outline: as §2
Prevotella intermedia = experiment: Antimicrobial activity against Prevotella intermedia after 48 hrs by agar dilution method; assay type: functional; outline: as §2
Finegoldia magna [21] = experiment: Antimicrobial activity against Finegoldia magna assessed as percent resistant isolates after 48 hrs by agar dilution method; assay type: functional; outline: as §1
Bacteroides caccae [22] = experiment: Antimicrobial activity against Bacteroides caccae assessed as percent resistant isolates after 48 hrs by agar dilution method; assay type: functional; outline: as §1
Bacteroides caccae [23] = experiment: Antimicrobial activity against Bacteroides caccae assessed as percent susceptible isolates after 48 hrs by agar dilution method; assay type: functional
Eubacterium sp. [24] = experiment: Antimicrobial activity against Eubacterium sp. assessed as percent susceptible isolates after 48 hrs by agar dilution method; assay type: functional; outline: as §2
Anaerococcus prevotii [25] = experiment: Antimicrobial activity against Anaerococcus prevotii after 48 hrs by agar dilution method; assay type: functional; outline: as §3
Clostridioides difficile [26] = experiment: Antimicrobial activity against Clostridium difficile assessed as percent susceptible isolates after 48 hrs by agar dilution method; assay type: functional
Eubacterium sp. [27] = experiment: Antimicrobial activity against Eubacterium sp. assessed as percent resistant isolates after 48 hrs by agar dilution method; assay type: functional; outline: as §1
Bacteroides fragilis [28] = experiment: Antimicrobial activity against Bacteroides fragilis assessed as percent susceptible isolates after 48 hrs by agar dilution method; assay type: functional
Bifidobacterium sp. [29] = experiment: Antimicrobial activity against Bifidobacterium sp. after 48 hrs by agar dilution method; assay type: functional; outline: as §3
Schaalia odontolytica [30] = experiment: Antimicrobial activity against Actinomyces odontolyticus assessed as percent resistant isolates after 48 hrs by agar dilution method; assay type: functional; outline: as §1
Fusobacterium necrogenes = experiment: Antimicrobial activity against Fusobacterium necrogenes after 48 hrs by agar dilution method; assay type: functional; outline: as §2
Hoylesella oralis = experiment: Antimicrobial activity against Prevotella oralis assessed as percent susceptible isolates after 48 hrs by agar dilution method; assay type: functional
Outline: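 CLSI agar dilution MIC testing of clinical isolates. 10^5 CFU spotted by replicator, plates incubated 48 h at 37°C in an anaerobic chamber. Susceptibility rates derived from the MICs.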

[31] = system: Peptostreptococcus anaerobius; experiment: Antimicrobial activity against Peptostreptococcus anaerobius assessed as percent susceptible isolates after 48 hrs by agar dilution method; assay type: functional; outline: as §1
Fusobacterium mortiferum = experiment: Antimicrobial activity against Fusobacterium mortiferum after 48 hrs by agar dilution method; assay type: functional; outline: as §2
Bacteroides ovatus [32] = experiment: Antimicrobial activity against Bacteroides ovatus assessed as percent susceptible isolates after 48 hrs by agar dilution method; assay type: functional
Clostridium perfringens = experiment: Antimicrobial activity against Clostridium perfringens assessed as percent susceptible isolates after 48 hrs by agar dilution method; assay type: functional
Bacteroides ovatus [33] = experiment: Antimicrobial activity against Bacteroides ovatus after 48 hrs by agar dilution method; assay type: functional; outline: as §3
Phocaeicola vulgatus [34] = experiment: Antimicrobial activity against Bacteroides vulgatus assessed as percent resistant isolates after 48 hrs by agar dilution method; assay type: functional; outline: as §1
Phocaeicola vulgatus [35] = experiment: Antimicrobial activity against Bacteroides vulgatus assessed as percent susceptible isolates after 48 hrs by agar dilution method; assay type: functional
Bacteroides ovatus [36] = experiment: Antimicrobial activity against Bacteroides ovatus assessed as percent resistant isolates after 48 hrs by agar dilution method; assay type: functional; outline: as §1
[37] = system: Bifidobacterium adolescentis; experiment: Antimicrobial activity against Bifidobacterium adolescentis after 48 hrs by agar dilution method; assay type: functional; outline: as §3

For `O=C(N[C@H](CO)[C@H](O)c1ccc([N+](=O)[O-])cc1)C(Cl)Cl` [CHLORAMPHENICOL], the Activity (Bifidobacterium sp. [1]) was 0%, the Activity [2] was 0% and the Activity (Parvimonas micra) was 0%. The Activity (Eggerthella lenta [3]) was 92%, the Activity (Anaerococcus prevotii [4]) was 0% and the Activity (Prevotella buccae) was 100%. For the same compound, the MIC (Actinomyces naeslundii) was 1 µg/mL (≈ 3.09 µM), the MIC50 (Actinomyces naeslundii) was 1 µg/mL (≈ 3.09 µM) and the MIC90 (Actinomyces naeslundii) was 2 µg/mL (≈ 6.19 µM). The MIC [5] was 4 µg/mL (≈ 12.4 µM), the MIC50 [5] was 4 µg/mL (≈ 12.4 µM) and the MIC90 [5] was 8 µg/mL (≈ 24.8 µM). For the same compound, the MIC50 (Clostridioides difficile [6]) was 4 µg/mL (≈ 12.4 µM), the MIC90 (Clostridioides difficile [6]) was 16 µg/mL (≈ 49.5 µM) and the Activity [7] was 100%. The MIC (Actinomyces israelii [8]) was 1 µg/mL (≈ 3.09 µM), the MIC50 (Actinomyces israelii [8]) was 1 µg/mL (≈ 3.09 µM) and the MIC90 (Actinomyces israelii [8]) was 2 µg/mL (≈ 6.19 µM). It also gave an Activity (Clostridioides difficile [9]) of 0%, an MIC50 [10] of 2 µg/mL (≈ 6.19 µM) and an MIC90 [10] of 2 µg/mL (≈ 6.19 µM). For the same compound, the Activity (Schaalia odontolytica [11]) was 92%, the MIC (Eubacterium sp. [12]) was 1 µg/mL (≈ 3.09 µM) and the MIC50 (Eubacterium sp. [12]) was 1 µg/mL (≈ 3.09 µM). The MIC90 (Eubacterium sp. [12]) was 2 µg/mL (≈ 6.19 µM), the Activity (Bacteroides fragilis [13]) was 0% and the MIC50 (Finegoldia magna [14]) was 4 µg/mL (≈ 12.4 µM). For the same compound, the MIC90 (Finegoldia magna [14]) was 4 µg/mL (≈ 12.4 µM), the Activity (Eggerthella lenta [15]) was 0% and the Activity (Actinomyces israelii [16]) was 92%. The MIC (Fusobacterium nucleatum) was 0.13 µg/mL (≈ 0.402 µM), the Activity [17] was 0% and the Activity (Prevotella bivia) was 0%. The MIC50 (Bacteroides fragilis [18]) was 4 µg/mL (≈ 12.4 µM), the MIC90 (Bacteroides fragilis [18]) was 4 µg/mL (≈ 12.4 µM) and the MIC (Schaalia meyeri) was 1 µg/mL (≈ 3.09 µM). The MIC50 (Schaalia meyeri) was 1 µg/mL (≈ 3.09 µM), the MIC90 (Schaalia meyeri) was 2 µg/mL (≈ 6.19 µM) and the Activity (Anaerococcus prevotii [19]) was 93%. It also gave an MIC [20] of 0.13 µg/mL (≈ 0.402 µM), an MIC (Prevotella intermedia) of 0.5 µg/mL (≈ 1.55 µM) and an MIC50 (Prevotella intermedia) of 0.5 µg/mL (≈ 1.55 µM). For the same compound, the MIC90 (Prevotella intermedia) was 1 µg/mL (≈ 3.09 µM), the Activity (Finegoldia magna [21]) was 0% and the Activity (Bacteroides caccae [22]) was 0%. It also gave an Activity (Bacteroides caccae [23]) of 98%, an Activity (Eubacterium sp. [24]) of 92% and an MIC50 (Anaerococcus prevotii [25]) of 4 µg/mL (≈ 12.4 µM). It also gave an MIC90 (Anaerococcus prevotii [25]) of 8 µg/mL (≈ 24.8 µM), an Activity (Clostridioides difficile [26]) of 83% and an Activity (Eubacterium sp. [27]) of 0%. The Activity (Bacteroides fragilis [28]) was 98%, the MIC (Bifidobacterium sp. [29]) was 1 µg/mL (≈ 3.09 µM) and the MIC50 (Bifidobacterium sp. [29]) was 1 µg/mL (≈ 3.09 µM). The MIC90 (Bifidobacterium sp. [29]) was 2 µg/mL (≈ 6.19 µM), the Activity (Schaalia odontolytica [30]) was 0% and the MIC (Fusobacterium necrogenes) was 0.13 µg/mL (≈ 0.402 µM). The Activity (Hoylesella oralis) was 100%, the Activity [31] was 100% and the MIC (Fusobacterium mortiferum) was 0.13 µg/mL (≈ 0.402 µM). It also gave an Activity (Bacteroides ovatus [32]) of 98%, an Activity (Clostridium perfringens) of 100% and an MIC (Bacteroides ovatus [33]) of 4 µg/mL (≈ 12.4 µM). The MIC50 (Bacteroides ovatus [33]) was 4 µg/mL (≈ 12.4 µM), the MIC90 (Bacteroides ovatus [33]) was 8 µg/mL (≈ 24.8 µM) and the Activity (Phocaeicola vulgatus [34]) was 0%. It also gave an Activity (Phocaeicola vulgatus [35]) of 98%, an Activity (Bacteroides ovatus [36]) of 0% and an MIC [37] of 1 µg/mL (≈ 3.09 µM). It also gave an MIC50 [37] of 1 µg/mL (≈ 3.09 µM) and an MIC90 [37] of 2 µg/mL (≈ 6.19 µM).
